Experimental data from ChEMBL document CHEMBL2093137, “WHO-TDR NTD Screening”.
≈ marks a conversion by molar mass, not a printed value.

Columns and labels:
[1] = system: Trypanosoma cruzi; experiment: WHO-TDR: Chagas disease; type: functional, organism-based, Homo sapiens; conditions: MRC5
In short: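 Following previously published standard procedures, with a reference drug as positive control, a whole-organism assay was run on Trypanosoma cruzi Tulahuen CL2 beta-galactosidase strain amastigotes inside MRC-5SV2 human lung fibroblast host cells. The 10,000 compounds tested formed a diverse Life Chemicals library filtered for drug-likeness and reactive groups. Results are expressed as IC50 for antiparasitic potency.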

[2] = system: Trypanosoma brucei brucei; experiment: WHO-TDR: Human African Trypanosomiasis (HAT); type: functional, organism-based; conditions: Squib-427
In short: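 Values are IC50 figures for antiparasitic potency. They come from a whole-organism screen of 10,000 diverse Life Chemicals compounds against bloodstream-form Trypanosoma brucei (Squib 427 strain).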

[3] = WHO-TDR: Cytotoxicity; type: toxicity, cell-based; conditions: human, MRC5 cells
[4] = system: Onchocerca ochengi; experiment: WHO-TDR: Onchocerciasis; type: functional; set-up: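 at 12.5 µM on microfilariae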
In short: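 Onchocerca ochengi or Onchocerca lienalis, animal pathogens used as surrogates for the human parasite, were screened as whole microfilariae against a 10,000-compound diverse library from Life Chemicals. The reported measures of activity are percent inhibition and IC50.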

[5] = system: Plasmodium falciparum K1; experiment: WHO-TDR: Malaria; type: functional, organism-based, Homo sapiens; conditions: Erythrocyte
In short: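 Values are IC50 figures for antiplasmodial potency. They come from a whole-organism screen of 10,000 diverse Life Chemicals compounds against Plasmodium falciparum K1 growing inside human red blood cells, run by previously published standard procedures.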

[6] = system: Leishmania infantum; experiment: WHO-TDR: Leishmaniasis; type: functional, organism-based, Mus musculus; conditions: Macrophage
In short: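 Values are IC50 figures for antiparasitic potency. They come from a whole-organism screen of a 10,000-compound diverse Life Chemicals library against Leishmania infantum MHOM/MA(BE)/67 amastigotes inside murine peritoneal macrophage host cells.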

[7] = system: Brugia malayi; experiment: WHO-TDR: Lymphatic Filariasis; type: functional; set-up: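 tested at 10 µM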
In short: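 Percent inhibition and IC50 describe activity against Brugia malayi microfilariae in a whole-organism screen. The screen used previously published standard procedures with reference drugs as positive controls. Compounds came from a diverse Life Chemicals library of 10,000, filtered for drug-likeness and reactive groups.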

| SMILES | IC50 [1] [µg/mL] | IC50 [2] [µg/mL] | IC50 [3] [µg/mL] | % Inhibition [4] [%] | IC50 [5] [µg/mL] | IC50 [6] [µg/mL] | % Inhibition [7] [%] |
| --- | --- | --- | --- | --- | --- | --- | --- |
| COc1ccc(OC)c(Nc2nc(CC(=O)NCc3ccccc3Cl)cs2)c1 | 3.77 (≈ 9.02 µM) | > 12.5 | 2.13 (≈ 5.1 µM) | 100 | > 12.5 | 8.54 (≈ 20.4 µM) | 20 |
| Cc1cccc2sc(NC(=O)CCc3csc(NC(=O)c4ccco4)n3)nc12 | > 12.4 | > 12.4 | > 12.4 | 100 | > 12.4 | 0.843 (≈ 2.04 µM) | 0 |
| O=S(=O)(c1cccc(Cl)c1)N1CCN(c2ccc(Nc3ccncc3)nn2)CC1 | 3.98 (≈ 9.24 µM) | 4.24 (≈ 9.83 µM) | 12.9 (≈ 30 µM) | 100 | 5.77 (≈ 13.4 µM) | > 12.9 | 0 |
| CCSc1nnc(NC(=O)c2cc(=O)c(OCc3ccc(F)cc3)cn2C)s1 | > 12.6 | > 12.6 | > 12.6 | 100 | > 12.6 | > 12.6 | 0 |
| Cc1nc2sc(C)c(C)n2c(=O)c1NC(=O)CC(c1ccccc1)c1ccccc1 | > 12.5 | > 12.5 | > 12.5 | 100 | > 12.5 | > 12.5 | 0 |
| Cc1cc(=O)[nH]c(-n2nc(C)c(CCC(=O)Nc3ccc(F)c(C(F)(F)F)c3)c2C)n1 | 4.25 (≈ 9.73 µM) | 5 (≈ 11.4 µM) | > 13.1 | 100 | > 13.1 | > 13.1 | 20 |
| COc1ccccc1CC(=O)c1ccc(O)c(CN2CCCC(C)C2)c1O (centres undefined) | > 11.1 | 3.63 (≈ 9.83 µM) | > 11.1 | 0 | 0.343 (≈ 0.928 µM) | > 11.1 | 0 |
| CCCCOc1ccc(C(=O)N2CCN(c3cc(OC)nc(OC)n3)CC2)cc1 | > 12 | > 12 | > 12 | 100 | > 12 | > 12 | 0 |
| O=C(Cc1csc(Nc2ccccc2)n1)NCCc1c[nH]c2ccccc12 | > 11.3 | > 11.3 | > 11.3 | 100 | > 11.3 | > 11.3 | 20 |
| COc1cccc(-c2cn3c(C(=O)N4CCN(c5ccccc5OC)CC4)csc3n2)c1 | 6.97 (≈ 15.5 µM) | > 13.5 | 2.13 (≈ 4.76 µM) | 100 | > 13.5 | 6.97 (≈ 15.5 µM) | 0 |
| Cc1cc(=O)[nH]c(-n2nc(C)c(CCC(=O)Nc3cc(C)on3)c2C)n1 | > 10.7 | > 10.7 | > 10.7 | 100 | > 10.7 | > 10.7 | 20 |
| COc1ccc(NC(=O)Nc2cccc(-c3csc4nc(C)cc(=O)n34)c2)cc1 | > 12.2 | 4.04 (≈ 9.95 µM) | > 12.2 | 0 | > 12.2 | 0.395 (≈ 0.972 µM) | 0 |
| CCOc1ncccc1C(=O)Nc1c(C)nc2sc(C)c(C)n2c1=O | > 10.8 | > 10.8 | > 10.8 | 0 | > 10.8 | 0.348 (≈ 0.971 µM) | 0 |
| CCCCOc1ccc(C(=O)N2CCN(c3ccc(Nc4cccnc4)nn3)CC2)cc1 | 3.45 (≈ 7.98 µM) | 11.9 (≈ 27.5 µM) | > 13 | 100 | 1.69 (≈ 3.91 µM) | 0.42 (≈ 0.971 µM) | 0 |
| c1ccc2c(c1)CCN(c1ncnc3[nH]ncc13)C2 | > 7.54 | > 7.54 | > 7.54 | 100 | > 7.54 | > 7.54 | 0 |
| FC(F)(F)c1ccc(Nc2ncnc3[nH]ncc23)cc1 | 2.72 (≈ 9.73 µM) | 3.19 (≈ 11.4 µM) | > 8.38 | 100 | > 8.38 | > 8.38 | 0 |
| O=C(Cc1csc(Nc2cccc(Cl)c2)n1)NCc1ccccn1 | 1.71 (≈ 4.75 µM) | > 10.8 | 1.76 (≈ 4.91 µM) | 100 | > 10.8 | 2.55 (≈ 7.11 µM) | 0 |
